Screens deposited in PubChem BioAssay by several laboratories.
STAT1 activator = STAT1 signaling activation. NIH 3T3 STAT1-luciferase reporter, IFN-gamma, luminescence; 100% = IFN-gamma alone, no compound. activation (% of control), % at 5.5 µM. actives 2.6% (n = 200,000). AID 932;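 active = activation above the screen-wide mean activation plus 3 SD, cut at about 130% in these data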
FLuc stim CS = firefly luciferase counter-screen for stimulation assays. ATPlite luciferase biochemical, luminescence, 10 min; 0 = ATP-free wells, 1 = DMSO control. activation factor at 10 µM. 200,000 tested, under 10 active. AID 1027;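 active = luciferase activation factor, scaled between plate controls, of at least 2 with compound at 10 µM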
Target sequence (P08659 whole entry, looked up): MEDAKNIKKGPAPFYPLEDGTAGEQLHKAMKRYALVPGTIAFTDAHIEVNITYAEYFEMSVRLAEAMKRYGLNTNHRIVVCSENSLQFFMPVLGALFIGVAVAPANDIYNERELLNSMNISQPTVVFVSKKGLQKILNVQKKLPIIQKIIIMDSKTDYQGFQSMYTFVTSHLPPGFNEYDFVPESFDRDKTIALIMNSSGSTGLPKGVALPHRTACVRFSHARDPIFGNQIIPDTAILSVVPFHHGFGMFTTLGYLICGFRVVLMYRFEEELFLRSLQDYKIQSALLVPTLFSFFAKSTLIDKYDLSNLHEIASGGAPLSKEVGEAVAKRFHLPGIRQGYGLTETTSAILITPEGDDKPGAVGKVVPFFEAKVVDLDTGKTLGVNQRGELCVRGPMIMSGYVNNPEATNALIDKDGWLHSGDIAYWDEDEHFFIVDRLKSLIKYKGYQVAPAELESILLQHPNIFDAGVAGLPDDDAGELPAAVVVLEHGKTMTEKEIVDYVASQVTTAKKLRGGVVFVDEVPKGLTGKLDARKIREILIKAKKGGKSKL
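Assay system – cell-free luciferase reagent · Medium – PBS-based ATP solution · Dosing – test compounds dosed from 2 mM stocks in 100% DMSO · Timing – 10 min, room temperature · Technique – light output (luminescence) · Measure – luminescence gain marking luciferase activators · Controls – No-ATP low control, compound-free enzyme-plus-ATP high control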
NF-kB expr up = NF-kB expression increase, human neuronal cells. actives 1.6% (n = 190,000). NF-kB reporter expression; stronger effect = higher value. fold change at 12.5 µM; in the data active = fold change above about 3.3
FLuc inh counter = inhibits firefly luciferase, flagging false hits in luciferase inhibition screens. P08659. ATPLite firefly luciferase biochemical luminescence, 10 min. inhibition, % at 10 µM. actives 1.5% (n = 200,000). AID 1006;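 active = inhibition above about 50% when tested at 10 µM, limit read from the data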
APP 5'UTR act = APP 5'UTR luciferase reporter activation. activation, % at 2 µM. SH-SY5Y APP 5'UTR luciferase reporter, luminescence; zero percent = DMSO vehicle wells. actives 1% (n = 190,000). AID 1276;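 active = activation above a set limit, based on mean plus 3 SD of controls, cut at about 140% in these data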
STAT1 act conf = confirmation of STAT1 signaling activators; AID 1262; NIH 3T3 STAT1-luciferase reporter, IFN-gamma potentiation, luminescence; 100% = IFN-gamma EC80 alone, no compound; activation (% of control), % at 5.7 µM; shares compounds with STAT1 activator; actives 97% (n = 1,200);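 active = activation above a set limit carried over from the earlier primary STAT1 screen, cut at about 140% in these data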
NFkB act STAT1ct = counter-screen for STAT1 activators: NF-kappaB activation. shares compounds with STAT1 activator. HEK293T NF-kB luciferase reporter, TNF-alpha stimulated, luminescence; 100% = TNF-alpha with vehicle only. activation (% of control), % at 5.7 µM. actives 43% (n = 1,200). AID 1306;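 active = activation above the mean of solvent-only control wells plus 3 SD, set per campaign, cut at about 130% in these data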;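 note: TNF-alpha given at a submaximal dose yielding about 80% of full reporter signal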
STAT3 act 2 = human STAT3 activation in STAT1 activator counter-screen. U3A cells STAT3-luciferase reporter, IL-6, luminescence; cells lack STAT1; 100 = IL-6 alone, no compound effect. shares compounds with STAT1 activator. actives 46% (n = 1,200). activation (% of control), % at 5.7 µM;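 active = activation above the solvent-only control well mean plus 3 SD, set per plate batch, cut at about 110% in these data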;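 note: higher means more STAT3 reporter activation so hits are non-selective activators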
A number is an active result; . = inactive; / = not tested or not shown. Compounds with a hit are over-represented: about 4.1% of the library has one in this group of screens.

SMILES	STAT1 activator	FLuc stim CS	NF-kB expr up	FLuc inh counter	APP 5'UTR act	STAT1 act conf	NFkB act STAT1ct	STAT3 act 2
c1ccc2c(CNc3ccc(CNc4ncn[nH]4)cc3)cccc2c1	.	.	.	.	.	/	/	/
Cc1ccccc1C(=O)O/N=C1\CCS(=O)(=O)c2sccc21	220	.	5.8	.	.	225	146	111
Nc1nc(-c2ccc3ccccc3c2)cs1	169	.	6.3	.	.	195	134	.
O=C(O)c1cc(N/N=C/C=C/c2ccccc2)ccc1Cl	158	.	6.1	.	179	210	152	127
COc1cccc(N(C(=O)c2nc3nccc(C)n3n2)c2nc3ccccc3s2)c1	173	.	6	.	190	230	177	114
COCCOc1nc2c(c(=O)n(C)c(=O)n2C)n1Cc1cccc(OC)c1	.	.	.	.	.	/	/	/
C=CCNC(=O)c1cc(-c2ccc(Br)cc2)on1	160	.	.	.	.	171	.	.
N/C(=N\c1nc2ccccc2o1)NC(=O)c1ccccc1F	151	.	.	.	.	162	.	119
O=C(Nc1ccc(Br)cc1)c1cnccn1	.	.	.	.	.	/	/	/
O=c1[nH]c(=O)c2nc3c4ccccc4c4ccccc4c3nc2[nH]1	152	.	.	.	.	140	.	.
Cn1c(NCc2ccco2)nc2c1c(=O)n(Cc1ccc(Cl)c(Cl)c1)c(=O)n2C	.	.	.	.	.	/	/	/
O=C(Nc1cc2c(oc1=O)CCCC2=O)c1cccc(Cl)c1	.	.	.	.	.	/	/	/
O=c1c(C(c2ccccc2)c2c(O)nc3n(c2=O)CCS3)c(O)nc2n1CCS2	.	.	.	.	.	/	/	/
Cc1ccc(N=C2NC(=O)/C(=C/c3cn(C)c4ccccc34)S2)cc1C	.	.	.	.	.	/	/	/
CC(=O)c1c(C)[nH]c(C(=O)OCC(=O)N2CCc3ccccc32)c1C	.	.	.	.	.	/	/	/
CCOC(=O)CC(NC(=O)Cn1nnc(-c2ccccc2F)n1)c1ccccc1Cl (stereo not drawn)	.	.	.	.	.	/	/	/
c1ccc(-c2ccc(SCc3cccnc3)nn2)nc1	.	.	.	.	.	/	/	/
COc1ccc(-c2ccc3ccccc3n2)cc1OC	170	.	3.3	.	143	195	136	111
c1ccc2c(c1)oc1c(Nc3ccc4c(c3)OCCO4)ncnc12	180	.	5	.	164	260	141	114
COC(=O)c1cc2c(s1)-c1ccccc1CC2	.	.	.	.	.	/	/	/
Cc1ccc(Nc2ncnc3c2oc2ccccc23)cc1	171	.	5.4	.	152	231	155	117
Cc1ccc(C)c(N2CCN(C(=O)Cn3c(=O)[nH]c4ccsc4c3=O)CC2)c1	.	.	.	.	.	/	/	/
CCc1ccc(-c2nc(SCC(=O)N3CCOCC3)n[nH]2)cc1	.	.	/	.	.	/	/	/
COc1ccc(C(=O)NCCSc2ccccc2)cc1	157	.	5.7	.	.	193	.	112
COc1ccc(-n2c3c(cc(C#N)c2=O)C(=O)CCC3)cc1	.	.	.	.	.	/	/	/
O=c1cc(-c2ccc(O)cc2)oc2ccccc12	154	.	.	.	.	154	.	125
Cc1cc(C)c2c(N)c(C(=O)NC3CC3)sc2n1	.	.	.	.	.	/	/	/
COc1ccc(Nc2ncnc3c2oc2ccccc23)cc1	163	.	3.4	.	.	204	134	.
O=C(CCc1nnc(CCCc2ccccc2)o1)NC(C1CC1)C1CC1	154	.	5.8	.	.	206	145	129
